Bioassay records deposited in PubChem BioAssay by several laboratories.
M1 ag: agonists of M1 muscarinic receptor | actives 3% (n = 64,000) | B-score at 10 µM | CHO-M1 cells, Fluo-4 calcium fluorescence, agonist mode; active compounds read high;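 active = fluorescence rise, raw or as B-score row- and column-corrected plate score, outside the 99.7% band of its plate's samples, either direction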
S1P3 ag: S1P3 (human) receptor agonism | Q99500 | S1P3 NFAT-BLA reporter cells, FRET ratio; relative to 1 µM S1P, basal subtracted | activation, % at 4.5 µM | actives 0.1% (n = 60,000) | AID 373;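 active = activation above the screen-wide mean plus 3 SD, cut at about 4.5% in these data, passing the limit was not always enough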
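Material: Human S1P3 NFAT-BLA reporter CHO cells | Incubation: Overnight plating, 4 h compound 37 °C, 2 h substrate RT | Signal: FRET β-lactamase substrate fluorescence, excitation 405 nm, 460/535 nm emission ratio, background-subtracted | Compound: 4.5 µM final, single dose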
S1P1 ag pot: S1P1 (human) agonism or agonism potentiation. P21453. S1P1 CRE-bla cells, forskolin, beta-lactamase FRET, potentiator mode; S1P1 agonist co-added at EC20, 2 nM; 100% = saturating reference agonist, 0% = basal. activation, % at 9.5 µM. actives 0.57% (n = 56,000);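 active = activation above a cutoff set at the mean activation of all tested compounds plus 3 SD, cut at about 54% in these data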;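 also: forskolin at 4 µM as EC80 and the EC20 agonist is SEW2871; 100% = SEW2871 at its EC100 plus forskolin at EC80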
M1 antagonist: antagonists of rat M1 muscarinic receptor; AID 628; actives 3.4% (n = 64,000); B-score at 10 µM; CHO-M1 cells, Fluo-4 calcium, ACh EC80 antagonist mode; active compounds read low;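 active = calcium fluorescence response, raw or row-and-column corrected B-score, differing from the plate sample mean either way at a set confidence level, mostly lower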
Target sequence (P08482 whole entry, looked up): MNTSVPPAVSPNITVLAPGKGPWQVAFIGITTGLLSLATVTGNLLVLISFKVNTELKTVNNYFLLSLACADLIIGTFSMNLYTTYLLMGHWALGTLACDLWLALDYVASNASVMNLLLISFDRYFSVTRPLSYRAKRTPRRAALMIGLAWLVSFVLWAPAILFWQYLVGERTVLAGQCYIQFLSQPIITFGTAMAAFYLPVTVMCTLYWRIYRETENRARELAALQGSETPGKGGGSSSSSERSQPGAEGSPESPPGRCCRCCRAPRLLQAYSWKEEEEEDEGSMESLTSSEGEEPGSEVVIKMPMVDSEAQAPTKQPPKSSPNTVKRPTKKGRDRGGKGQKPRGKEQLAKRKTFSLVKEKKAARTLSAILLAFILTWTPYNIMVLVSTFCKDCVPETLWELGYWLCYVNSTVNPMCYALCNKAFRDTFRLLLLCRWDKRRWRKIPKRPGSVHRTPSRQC
D1 mod: allosteric modulators of human D1 dopamine receptor | actives 5.9% (n = 58,000) | P21728 | AID 641 | HEK293 D1, CRE-luciferase, dopamine EC30 potentiation; actives deviate in either direction | B-score at 10 µM;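 active = luminescence count or its row- and column-corrected plate score outside the 99.7% band of the plate's sample wells, on either side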
M1 ag confirm: rat M1 muscarinic agonism, confirmation; shares compounds with M1 ag; CHO-M1 cells, Fluo-4 calcium fluorescence, agonist mode; actives lie on both sides; fluorescence change (max-min) at 10 µM; actives 19% (n = 1,700);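 active = fluorescence change differs from the solvent-only DMSO control mean at a set confidence level in both duplicate runs; inconclusive = differs from solvent-only control mean in just one of two runs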;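 also: an EC20 dose of acetylcholine follows compound addition during the same imaging run; raw fluorescence intensity difference in instrument units with no normalization to controls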
M4 agonist ctr: rat M4 muscarinic agonism, M1 counter-screen | shares compounds with M1 ag | CHO M4/Gqi5 cells, Fluo-4 calcium fluorescence, agonist mode; actives lie on both sides | fluorescence change (max-min) at 10 µM | actives 9% (n = 1,700) | AID 1741;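 active = fluorescence change differing from the plate's solvent-only control wells at 99.7% confidence in both duplicates, whether higher or lower; inconclusive = differs from solvent controls in only one of two duplicates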
* = called active by the depositor; ? = inconclusive; nt = no result given. Shown are actives, neighbours in structure and some others; about 11% of the full set was active somewhere.

SMILES	M1 ag	S1P3 ag	S1P1 ag pot	M1 antagonist	D1 mod	M1 ag confirm	M4 agonist ctr
CCCCCOC(=O)CSc1nc2c(c(=O)[nH]c(=O)n2C)n1Cc1ccc(Cl)cc1	0.45	-1	8	0.18	0.11	nt	nt
COC(=O)c1ccccc1NC(=O)C1CCCN(S(=O)(=O)c2ccc(F)cc2)C1 (stereo not given)	5.5*	-1	3	2.1	-0.012	5.8	-3.6
O=C(Nc1ccc2c(c1)OCO2)N1CCN(c2cccc(C(F)(F)F)c2)CC1	2.9*	14	31	-2.2	nt	?	?
COc1cccc(C2CC(c3cccc(C)c3)n3ncnc3N2)c1 (stereo not given)	0.28	0	-22	0.5	0.35	nt	nt
COc1ccccc1N1CCN(C(c2cc3cc(C)ccc3[nH]c2=O)c2nnnn2C2CCCC2)CC1 (stereo not given)	-0.17	-1	-12	1.1	-0.048	nt	nt
COc1cc(-c2nnc(SCc3cccnc3)n2C)cc(OC)c1O	0.5	-1	-7	0.39	-0.14	nt	nt
COCCNC(=O)CN(C(=O)CCC(=O)Nc1cc(C)on1)c1cccc(C)c1C	0.29	0	10	0.56	0.75	nt	nt
Cc1ccc(-c2cn3nc(C)c(C)nc3n2)cc1	11*	1	-6	0.4	-8.5*	103*	83
Cc1cc(C(=O)NCCCN2CCN(C3CCCCC3)CC2)n(-c2ccccc2)n1	32*	-1	-18	-0.55	0.065	13	?
O=C(c1nc2nc(-c3ccccc3)cc(C(F)(F)F)n2n1)N1CCOCC1	1.7	-1	-10	0.84	nt	nt	nt
CCCN(S(=O)(=O)c1ccc(OCC)cc1)S(=O)(=O)c1cccs1	2.1*	-1	14	-0.094	-0.23	?	-37
O=C(CN1CCN(C2CCCCC2)CC1)NCCC1=CCCCC1	13*	0	12	-0.37	0.35	94*	-46
Cc1nnc(C)n1N1C(=O)c2cccc3cccc(c23)C1=O	0.5	0	-9	-0.7	-0.38	nt	nt
CCOC(=O)c1c(N)n(CCOC(=O)c2cccs2)c2nc3ccccc3nc12	9.8*	0	-11	-1	0.78	-2.5	-37
NC1=CC(=O)c2cccc3cccc1c23	53*	0	-7	-0.76	-0.029	371*	440*
COCCOC(=O)C1=C(C)NC(=O)NC1c1cn(-c2ccccc2)nc1-c1cccs1 (stereo not given)	11*	2	7	-2.1*	nt	?	-38
O=C(Nc1cccnc1)C1CC(c2ccc(Cl)c(Cl)c2)=NO1 (stereo not given)	-2.6*	0	-19	0.63	nt	-10	-39
CC(=O)c1ccc(N2CCN(C(=O)c3cc4c(=O)n(C)c5ccccc5c4n3C)CC2)cc1	-0.0018	-2	-20	-0.47	0.39	nt	nt
COc1ccccc1N1CCN(C(=O)CSc2ncccc2-c2nc3ccccc3[nH]2)CC1	13*	nt	nt	-0.56	-0.82	?	-62
COc1ccc2c(c1OC)C(=O)N1c3ccccc3C(=O)N(c3ccc(F)cc3)C21 (stereo not given)	13*	-8	-7	-1.7	nt	-13	-27
COc1ccc(NC2=NC3(CCCCC3)N=C(N)N2)cc1	0.37	0	-23	-0.023	-1.8	nt	nt
Nc1nc(CSc2n[nH]c(-c3ccccc3)n2)nc(Nc2ccccc2)n1	2.2*	-2	-12	-0.019	2.7	-42*	-47
Cn1cc(C(=O)c2ccc(F)cc2)cc1-c1nc2ccccc2n1C	3.2*	0	-17	-2	-0.59	-8.5	?
Cc1ccc(-c2nn(C)c(=O)c3ccccc23)cc1S(=O)(=O)NCCN1CCOCC1	-0.084	0	-16	-0.52	3.4	nt	nt
Cc1ccccc1-n1c(SC/C(O)=C(\C#N)c2nc3ccccc3[nH]2)nnc1-c1ccncc1	3.9*	nt	nt	-0.047	0.76	4.6	-4.6
SMILES	M1 ag	S1P3 ag	S1P1 ag pot	M1 antagonist	D1 mod	M1 ag confirm	M4 agonist ctr
O=C(C1CC1)N1CCN=C1SCc1cccc(C(F)(F)F)c1	0.053	0	6	0.36	0.6	nt	nt
O=C(NC1CCCCCC1)C1CCN(S(=O)(=O)c2ccccc2)CC1	6.5*	-2	-40	0.73	-0.11	?	?
Clc1ccc(-n2ncc3c(NCC4CCCO4)ncnc32)cc1 (stereo not given)	3.4*	-2	-25	-0.31	-3.6*	?	-53
Clc1ccc2[nH]c3c(NCC4CCCO4)ncnc3c2c1 (stereo not given)	7.7*	0	35	-2.3	-2.9	1	-29
CCOC(=O)CCC(=O)N1CCOCCN(C(=O)CCC(=O)OCC)CCOCC1	0.21	0	-3	0.48	0.19	nt	nt
CCOC(=O)C(C)Oc1ccc(C2NC(=O)NC(C)=C2C(C)=O)cc1Br (stereo not given)	-0.1	0	nt	0	0.9	nt	nt
CC(=O)c1cc(C#N)c(SCCC(C)C)nc1C	0.43	-1	-42	-0.92	3.3	nt	nt
COCCCNC(=O)C1CCCN(C(=O)Nc2ccc(OC)cc2)C1 (stereo not given)	-1.2	0	0	-0.59	0.13	nt	nt
O=C(NCCn1cccc1)c1cccc2ccccc12	5.7*	-2	12	-0.013	-0.22	-31*	-54
CCOC(=O)c1cc2c(=O)n(C)c3ccccc3c2s1	nt	0	4	nt	0.59	nt	nt
CCOC(=O)NC(Nc1cc(C)ccn1)(C(F)(F)F)C(F)(F)F	-0.51	-2	-39	-0.0061	0.21	nt	nt
COCCCNC(=O)c1cc2c(=O)n3cccc(C)c3nc2n(C(C)C)c1=N	0.53	1	-14	-0.5	0.0024	nt	nt
CCCn1c(-c2cccs2)nc2ccccc21	0.85	-1	8	0.71	-0.29	nt	nt
O=C(CSC1=NCCS1)Nc1ccnc2ccccc12	4.2*	-3	109*	-1.5	-2.6	7.1	?
COc1ccc2nc(NC(=O)CN3CCN(C)CC3)sc2c1	-0.074	0	9	0.24	-0.029	nt	nt
COC(=O)C(C)Sc1nc2c(c(=O)n(C)c(=O)n2C)n1CCC(C)C (stereo not given)	0.62	-1	-13	-1.2	nt	nt	nt
COc1ccc(C2C=C(c3ccccc3)Nc3ncnn32)cc1 (stereo not given)	9.7*	0	-13	-0.49	-0.028	86*	70
CC1CCCC(C)N1CCNC(=O)CCn1nc(-c2ccccc2)ccc1=O (stereo not given)	0.94	0	13	-0.48	0.1	nt	nt
CCC(C(=O)N1CCc2cc(OC)c(OC)cc2C1)c1ccccc1 (stereo not given)	0.014	-1	13	0.5	4.7	nt	nt
